Assay results taken from PMC2788666 (Journal of medicinal chemistry, 2009).
Entries after “also recorded” stand apart in the source; their conditions may differ. Like-named read-outs stand apart in the source and are kept apart here.

Assays:
μ opioid receptor [1] = target: T1, μ opioid receptor (Homo sapiens, UniProt P35372); assay: [35S]GTPγS binding mediated by the μ opioid receptor, agonist effects; format: biochemical; settings: for Emax (% stimulation) ± S.E.M., Mu Agonist Effects: CHO cells expressing μ opioid receptor; for Functional Activity at μ opioid receptor: [35S]GTPγS binding
μ opioid receptor [2] = target: T1, μ opioid receptor; assay: [35S]GTPγS binding mediated by the μ opioid receptor, antagonist effects; format: biochemical; settings: binding stimulated with 200 nM DAMGO; for Imax (% inhibition) ± S.E.M., Mu Antagonist Effects: set at 100% control
κ opioid receptor [3] = target: T2, κ opioid receptor (Homo sapiens, UniProt P41145); assay: [35S]GTPγS binding mediated by the kappa opioid receptor, agonist effects; format: biochemical; settings: for Functional activity at κ opioid receptor: [35S]GTPγS binding
In short: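 CHO cells expressing κ opioid receptor were incubated with test compound at 12 concentrations, and agonist-stimulated [35S]GTPγS binding was measured. EC50 and maximal stimulation (% stimulation) are reported with S.E.M.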

κ opioid receptor [4] = target: T2, κ opioid receptor; assay: [35S]GTPγS binding mediated by the kappa opioid receptor, antagonist effects; format: biochemical; settings: for IC50 (nM) ± S.E.M., Kappa Antagonist Effects: binding stimulated with 100 nM U50,488; for Imax (% inhibition) ± S.E.M., Kappa Antagonist Effects: binding stimulated with 100 nM U50,488, set at 100% control
In short: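 Antagonist mode in CHO cells expressing κ opioid receptor: [35S]GTPγS binding was stimulated with 100 nM U50,488, taken as 100% control binding. Inhibition of this stimulated binding by test compound was measured, and IC50 and maximal inhibition (% inhibition) are reported with S.E.M.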

κ opioid receptor [5] = target: T2, κ opioid receptor; settings: ratio of Ki values, κ = 1; ref [2]; cited from earlier work
κ opioid receptor [6] = target: T2, κ opioid receptor; assay: Opioid binding to κ receptor, [3H]U69,593, CHO membranes; settings: for Selectivity μ/δ/κ: ratio of Ki values, κ = 1; for times less active than unsubstituted C10 bivalent ligand 10 at the κ receptor: binding affinity versus 10
In short: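 Membranes from CHO cells stably expressing human κ opioid receptor were incubated 60 min at 25 °C in 50 mM Tris-HCl pH 7.5 with 1 nM (final) [3H]U69,593. […] Samples were filtered on glass-fibre filters presoaked ≥30 min in 0.1% polyethylenimine, washed three times with cold Tris buffer, and counted by scintillation. IC50 came from a log-probit least-squares fit, Ki from IC50/(1+S), and ratios from Ki values.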

[7] = pH 7.4; ref [8]; cited from earlier work

T2 sequence (P41145 whole entry): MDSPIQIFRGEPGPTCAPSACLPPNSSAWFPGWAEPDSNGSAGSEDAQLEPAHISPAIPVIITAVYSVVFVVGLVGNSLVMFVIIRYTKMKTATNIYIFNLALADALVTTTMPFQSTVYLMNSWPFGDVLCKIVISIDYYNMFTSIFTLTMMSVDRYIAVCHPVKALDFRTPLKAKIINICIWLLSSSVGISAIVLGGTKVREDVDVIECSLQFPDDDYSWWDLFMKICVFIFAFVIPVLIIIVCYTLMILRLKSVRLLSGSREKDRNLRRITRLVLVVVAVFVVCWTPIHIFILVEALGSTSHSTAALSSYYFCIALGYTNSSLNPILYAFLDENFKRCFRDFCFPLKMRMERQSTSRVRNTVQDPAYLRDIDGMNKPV
T1 sequence (P35372 whole entry): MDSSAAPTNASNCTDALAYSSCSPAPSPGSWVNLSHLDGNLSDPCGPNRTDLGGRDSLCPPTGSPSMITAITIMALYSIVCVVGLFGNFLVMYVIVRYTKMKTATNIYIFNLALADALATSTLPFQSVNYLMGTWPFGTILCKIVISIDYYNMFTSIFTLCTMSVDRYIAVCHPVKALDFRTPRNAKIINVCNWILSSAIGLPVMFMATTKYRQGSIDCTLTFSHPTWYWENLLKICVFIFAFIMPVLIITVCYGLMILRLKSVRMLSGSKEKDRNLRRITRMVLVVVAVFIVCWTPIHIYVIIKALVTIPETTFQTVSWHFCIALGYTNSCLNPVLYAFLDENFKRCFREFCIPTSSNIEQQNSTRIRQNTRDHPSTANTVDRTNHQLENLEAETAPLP

SMILES	Emax (% stimulation) ± S.E.M., Mu Agonist Effects (μ opioid receptor [1]) [% stimulation]	Functional Activity at μ opioid receptor (μ opioid receptor [1])	Imax (% inhibition) ± S.E.M., Mu Antagonist Effects (μ opioid receptor [2])	Emax (% stimulation) ± S.E.M., Kappa Agonist Effects (κ opioid receptor [3]; CHO cells expressing κ opioid receptor) [% stimulation]	Functional activity at κ opioid receptor (κ opioid receptor [3])	IC50 (nM) ± S.E.M., Kappa Antagonist Effects (κ opioid receptor [4])	Imax (% inhibition) ± S.E.M., Kappa Antagonist Effects (κ opioid receptor [4])	Selectivity μ/δ/κ (κ opioid receptor [5])	Selectivity μ/δ/κ (κ opioid receptor [6])	times less active than unsubstituted C10 bivalent ligand 10 at the κ receptor (κ opioid receptor [6])	IC50 (nM) ± S.E.M., Mu Antagonist Effects (μ opioid receptor [2])	times more stable than mono phenyl succinate [7] [times]
Oc1ccc2c(c1)[C@@]13CCCC[C@H]1[C@@H](C2)N(CC1CCC1)CC3 [Butorphan, butorphan]	50 ± 2.5	Partial Agonist	50 ± 2.6 % inhibition	80 ± 6.8	Agonist							
O=C(CCCCCCCCC(=O)Oc1ccc2c(c1)[C@@]13CCCC[C@H]1[C@@H](C2)N(CC1CCC1)CC3)Oc1ccc2c(c1)[C@@]13CCCC[C@H]1[C@@H](C2)N(CC1CCC1)CC3 [compound 10, reference compound]	51 ± 6.5	Partial Agonist			Agonist	No inhibition	No inhibition	2/90/1				
CC(CCCCCCC(C)C(=O)Oc1ccc2c(c1)[C@@]13CCCC[C@H]1[C@@H](C2)N(CC1CCC1)CC3)C(=O)O (stereo partly drawn) [7a, 2,9-Dimethyldecanedioic acid 10-((−)-N-cyclobutylmethylmorphinan-3-yl) ester]		Partial Agonist			κ agonists; also recorded: Agonist	No inhibition	No inhibition		1/48/1			
CC(CCCCCCC(C)C(=O)Oc1ccc2c(c1)[C@@]13CCCC[C@H]1[C@@H](C2)N(CC1CCC1)CC3)C(=O)Oc1ccc2c(c1)[C@@]13CCCC[C@H]1[C@@H](C2)N(CC1CCC1)CC3 (stereo partly drawn) [4a, Bis((−)-N-cyclobutylmethylmorphinan-3-yl) 2,9-dimethyldecanedioate]		Partial Agonist			partial agonists; also recorded: κ agonists; also recorded: Agonist	No inhibition	No inhibition			approximately 10 times		
C=CCN1CC[C@]23c4c5ccc(OC(=O)CCCCCCCCC(=O)Oc6ccc7c(c6)[C@@]68CCCC[C@H]6C(C7)N(CC6CCC6)CC8)c4O[C@H]2CCC[C@H]3[C@H]1C5 [compound 11, reference compound]		Partial Agonist			κ agonists; also recorded: Agonist	No inhibition	No inhibition					
O=C(O)CCCCCCCCC(=O)Oc1ccc2c(c1)[C@@]13CCCC[C@H]1[C@@H](C2)N(CC1CCC1)CC3 [compound 9, reference compound]		full μ agonist	No inhibition		κ agonists; also recorded: full agonist	No inhibition	No inhibition				No inhibition	
CC(C)(CCCCCCC(C)(C)C(=O)Oc1ccc2c(c1)[C@@]13CCCC[C@H]1[C@@H](C2)N(CC1CCC1)CC3)C(=O)Oc1ccc2c(c1)[C@@]13CCCC[C@H]1[C@@H](C2)N(CC1CCC1)CC3 [4b, Bis((−)-N-cyclobutylmethylmorphinan-3-yl) 2,2,9,9-tetramethyldecanedioate]		Partial Agonist			partial agonists; also recorded: κ agonists; also recorded: Agonist	No inhibition	No inhibition		1/32/1	approximately 10 times		
CC(CC(=O)Oc1ccccc1)C(=O)O (stereo not drawn) [mono phenyl ester of 2-methylsuccinic acid]												43
CC(C)(CCCCCCC(C)(C)C(=O)Oc1ccc2c(c1)[C@@]13CCCC[C@H]1[C@@H](C2)N(CC1CCC1)CC3)C(=O)O [7b, 2,2,9,9-Tetramethyldecanedioic acid 10-((−)-N-cyclobutylmethylmorphinan-3-yl) ester]									3/22/1			
